This note sets out measurements from ChEMBL document CHEMBL1140981, “Substrate optimization for monitoring cathepsin C activity in live cells” (Bioorg Med Chem, 2009).

Calls of active or inactive are those of the source. The rule behind the calls is not given here.

Experiment [1] concerns the target T1, Dipeptidyl peptidase 1 (Homo sapiens, UniProt P53634). Put plainly: Inhibition of human recombinant cathepsin C by fluorescence assay. The method, boiled down:
(§1)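 Recombinant human enzyme was preincubated with inhibitor for 20 min. Substrate was then added: H-Arg-AMC for cathepsin H, H₂N-Gly-Phe-AMC for cathepsin C. Buffer was 100 mM NaOAc, 1 mM EDTA, 0.01% Brij-35, 5 mM DTT, pH 5.5, 37 °C. AMC release was read by fluorescence, ex 380/em 450 nm. Progress curves were fitted to the Morrison equation, and apparent values were converted to Ki assuming competitive inhibition.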

Experiment [2] is filed under the species Homo sapiens. Put plainly: Selectivity for human recombinant cathepsin C over human recombinant cathepsin H.
Another experiment has as its target Cathepsin S (Homo sapiens, UniProt P25774). Put plainly: Inhibition of human recombinant cathepsin S by fluorescence assay.
Experiment [3] is filed under the species Homo sapiens. Put plainly: Selectivity for human recombinant cathepsin C over human recombinant cathepsin B.
The next experiment concerns the target T2, Cathepsin K (Homo sapiens, UniProt P43235).
T2 sequence (P43235 whole entry): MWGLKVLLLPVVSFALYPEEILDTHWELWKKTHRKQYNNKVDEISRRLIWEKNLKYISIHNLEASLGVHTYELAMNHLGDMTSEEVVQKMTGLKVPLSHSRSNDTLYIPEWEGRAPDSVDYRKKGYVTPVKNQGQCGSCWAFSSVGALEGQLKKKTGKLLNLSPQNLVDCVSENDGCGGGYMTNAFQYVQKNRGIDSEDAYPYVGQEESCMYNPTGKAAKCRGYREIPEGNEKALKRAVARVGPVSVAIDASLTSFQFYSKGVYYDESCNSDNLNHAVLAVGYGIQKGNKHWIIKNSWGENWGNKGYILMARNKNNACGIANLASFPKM
Put plainly: Inhibition of human recombinant cathepsin K by fluorescence assay.

Experiment [4] deals with Procathepsin L (Homo sapiens) (UniProt P07711). Put plainly: Inhibition of human recombinant cathepsin L by fluorescence assay.
In experiment [5] the target is T1, Dipeptidyl peptidase 1. Put plainly: Blockade of conjugation of cathepsin C in human B721 cells to I125-labeled (S)-2-amino-N-((S)-1-(4-hydroxy-3-iodophenylsulfonyl)-5-phenylpent-1-en-3-yl)pentanamide pretreated for 30 mins before addition of I125-labeled (S)-2-amino-N-((S)-1-(4-hydroxy-3-iodophenylsulfonyl)-5-phenylpent-1-en-3-yl)pentanamide by SDS-PAGE. Format: cell-based. The method, boiled down: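 B721 cells at 1 × 10⁶ cells/mL were preincubated with compound or DMSO (final 50, 10, 1, 0.1, 0 μM) for 30 min at 37 °C, 5% CO2. ¹²⁵I-labeled probe was then added at 2 nM for another 30 min at 37 °C. Cells were pelleted, lysed and boiled. Labeled cathepsin C was resolved by SDS–PAGE and quantified by phosphorimaging.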

Experiment [6] deals with T1, Dipeptidyl peptidase 1. Put plainly: Inhibition of cathepsin C in human B721 cells by FACS assay. Format: cell-based. In outline: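 B721 EBV-immortalized B cells were washed and resuspended in serum-free, phenol red-free RPMI 1640 at 1 × 10⁶ cells/mL. Cells were pretreated with compound or DMSO (final 10, 3.3, 1.1, 0.37, 0.12, 0 μM) for 30 min at 37 °C, 5% CO2. (H₂N-Abu-Hph)₂-rhodamine (final 2 μM) and propidium iodide (4 μg/mL) were added. Flow cytometry read ex 488/em 530 nm at three time points 15 min apart.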

The target in another experiment is T3, Pro-cathepsin H (Homo sapiens, UniProt P09668).
T3 sequence (P09668 whole entry): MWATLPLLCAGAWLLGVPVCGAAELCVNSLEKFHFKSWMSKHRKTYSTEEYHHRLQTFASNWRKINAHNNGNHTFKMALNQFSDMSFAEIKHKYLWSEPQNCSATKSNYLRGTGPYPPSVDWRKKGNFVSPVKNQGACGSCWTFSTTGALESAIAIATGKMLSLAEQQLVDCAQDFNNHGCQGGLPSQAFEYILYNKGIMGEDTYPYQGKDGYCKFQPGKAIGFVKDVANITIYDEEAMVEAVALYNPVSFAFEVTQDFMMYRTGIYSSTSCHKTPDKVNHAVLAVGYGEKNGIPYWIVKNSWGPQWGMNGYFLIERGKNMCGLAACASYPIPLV
Put plainly: Inhibition of human recombinant cathepsin H by fluorescence assay. The method, boiled down:
as §1

For experiment [7], the species on record is Homo sapiens. Put plainly: Selectivity for human recombinant cathepsin C over human recombinant cathepsin S.
For experiment [8], the species on record is Homo sapiens. Put plainly: Selectivity for human recombinant cathepsin C over human recombinant cathepsin K.
For a further experiment, the target named is Cathepsin B (Homo sapiens, UniProt P07858). Put plainly: Inhibition of human recombinant cathepsin B by fluorescence assay.
For experiment [9], the species on record is Homo sapiens. Put plainly: Selectivity for human recombinant cathepsin C over human recombinant cathepsin L.
For experiment [10], the target named is T1, Dipeptidyl peptidase 1. Put plainly: Binding affinity to cathepsin C in human B721 cells assessed as cellular compound turnover in presence of (S)-2-Amino-pentanoic acid ((S)-3-methanesulfonyl-1-phenethyl-allyl)-amide. Format: cell-based.

Sequence of Cathepsin S (P25774 whole entry): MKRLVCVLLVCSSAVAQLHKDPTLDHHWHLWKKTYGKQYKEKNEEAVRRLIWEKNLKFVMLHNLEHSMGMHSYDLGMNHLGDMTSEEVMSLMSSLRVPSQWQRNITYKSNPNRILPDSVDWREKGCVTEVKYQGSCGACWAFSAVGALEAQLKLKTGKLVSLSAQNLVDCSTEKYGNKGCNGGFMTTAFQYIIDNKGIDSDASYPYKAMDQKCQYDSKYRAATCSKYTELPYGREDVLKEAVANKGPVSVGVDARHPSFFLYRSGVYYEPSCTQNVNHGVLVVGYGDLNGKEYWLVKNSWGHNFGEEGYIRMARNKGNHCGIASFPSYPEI
T1 sequence (P53634 25-134 limits assumed): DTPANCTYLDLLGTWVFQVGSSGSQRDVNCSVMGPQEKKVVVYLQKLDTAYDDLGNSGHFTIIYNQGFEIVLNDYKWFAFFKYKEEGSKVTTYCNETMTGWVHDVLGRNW
T1 sequence (P53634 231-394 limits assumed): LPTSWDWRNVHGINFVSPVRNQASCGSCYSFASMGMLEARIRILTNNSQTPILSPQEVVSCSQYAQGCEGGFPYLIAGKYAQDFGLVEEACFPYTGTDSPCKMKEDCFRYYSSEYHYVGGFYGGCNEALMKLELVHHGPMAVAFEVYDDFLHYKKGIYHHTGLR
T1 sequence (P53634 395-463 limits assumed): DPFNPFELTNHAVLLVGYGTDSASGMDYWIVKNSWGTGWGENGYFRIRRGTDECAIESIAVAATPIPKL
Sequence of Procathepsin L (Homo sapiens) (P07711 114-333 limits assumed): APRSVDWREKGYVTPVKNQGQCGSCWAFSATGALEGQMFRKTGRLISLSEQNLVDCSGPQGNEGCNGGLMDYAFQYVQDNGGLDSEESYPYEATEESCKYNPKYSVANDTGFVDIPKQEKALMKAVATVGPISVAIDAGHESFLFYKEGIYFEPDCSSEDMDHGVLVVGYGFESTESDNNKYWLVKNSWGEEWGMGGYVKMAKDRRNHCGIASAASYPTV

Regarding `CCC[C@H](N)C(=O)N[C@H](/C=C/S(=O)(=O)c1ccccc1)CCc1ccccc1`, the values for the INH (at Dipeptidyl peptidase 1 [1]; in [4]) were 0.2 nM and 20 nM, respectively. Further, the Activity in the experiment filed under Homo sapiens [2], in the experiment filed under Homo sapiens [3], in the experiment listed under Homo sapiens [7], in the experiment listed under Homo sapiens [8] and in the experiment listed under Homo sapiens [9] was 75 in each case. The Ki turned out to be 5.5 nM at Cathepsin S, 120 nM on Cathepsin K, 137 nM on Pro-cathepsin H and 1100 nM at Cathepsin B. Besides, the IC50 at Dipeptidyl peptidase 1 [5] stood at 100 nM; against Dipeptidyl peptidase 1 [6], 70 nM.
As to `CCC[C@H](N)C(=O)N[C@@H](CCc1ccccc1)C(=O)Nc1ccc2c(c1)Oc1cc(NC(=O)[C@H](CCc3ccccc3)NC(=O)[C@@H](N)CCC)ccc1C21OC(=O)c2ccccc21`, the outcome at Dipeptidyl peptidase 1 [10] was inactive.
The same measure, in the same setting: as for `CC[C@H](N)C(=O)N[C@@H](CCc1ccccc1)C(=O)Nc1ccc2c(c1)Oc1cc(NC(=O)[C@H](CCc3ccccc3)NC(=O)[C@@H](N)CC)ccc1C21OC(=O)c2ccccc21`, the entry is “inactive”.
`CC[C@H](N)C(=O)N[C@H](C#N)Cc1ccc(-c2ccccc2)cc1`: the INH on Dipeptidyl peptidase 1 [1] is 1.5 nM. Also, the Ki is > 100000 nM on Cathepsin S, 18000 nM at Cathepsin K, 3700 nM at Pro-cathepsin H and > 100000 nM on Cathepsin B. For the same compound, the IC50 at Dipeptidyl peptidase 1 [5] was determined as 10000 nM; against Dipeptidyl peptidase 1 [6] it was 6100 nM.
As to `CC(C)C[C@H](NC(=O)N1CCOCC1)C(=O)N[C@H](/C=C/S(=O)(=O)c1ccccc1)CCc1ccccc1`, on Dipeptidyl peptidase 1 [1], the INH turned out to be 1800 nM. For the same compound, the Ki was < 0.1 nM on Cathepsin S, 1.2 nM on Cathepsin K, 1400 nM at Pro-cathepsin H and 64 nM at Cathepsin B. Moreover, the IC50 at Dipeptidyl peptidase 1 [5] came to 4000 nM; on Dipeptidyl peptidase 1 [6], 2600 nM.
In the case of `O=C1OC2(c3ccc(NC(=O)[C@H](CCc4ccccc4)NC(=O)[C@@H]4CCCN4)cc3Oc3cc(NC(=O)[C@H](CCc4ccccc4)NC(=O)[C@@H]4CCCN4)ccc32)c2ccccc21`, the result at Dipeptidyl peptidase 1 [10] was inactive.

Usually Ki stands for a measure of affinity in units of concentration, obtained from inhibition or displacement. A word on the IC50: it is the midpoint of a concentration-inhibition curve.
